# Experimental data published in PubChem BioAssay AID1424 (The Scripps Research Institute Molecular Screening Center, 2008).
# The whole screen tested about 220,000 compounds, of which about 390 (0.18%) were called active. Shown is part of a subset that was picked to be rich in actives. A number with no mark means an inactive call.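 How the source made its calls: active means activation above its plate's cutoff, the mean activation of test wells on that plate plus 3 SD (cut at about 19% in these data); inactive means the rest.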
# System: transient receptor potential cation channel N1 (TRPN1/NompC), Danio rerio
# Experiment: zebrafish TRPN1 channel agonists, primary screen, cell-based, HEK293, calcium fluorescence (AID 1424);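 further: 0% = DMSO alone and 100% = 87 µM carbachol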
# Conditions: HEK293 zebrafish TRPN1-YFP, Fluo-8 calcium fluorescence; at 3 µM; active compounds read high; 100% = response to 87 µM carbachol
# Method in brief: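 Material – zebrafish TRPN1-YFP in HEK293 cells · Doses – 3 µM single point · Schedule – dye 1 h 37 °C plus 30 min RT · Signal – Fluo-8 calcium fluorescence, excitation 470-495 nm, emission 515-575 nm · Read-out – % activation versus carbachol response · Control set – carbachol high, DMSO low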
row,SMILES,activation
1,COc1cc(OC)cc(C(=O)N[C@H](C(=O)OCC(=O)NC(C)c2ccccc2)C(C)C)c1 (stereo partly drawn),46.5% (active)
2,Cc1ccc(Nc2cc(C)nc3c(C)ccc([N+](=O)[O-])c23)cc1,-2.21%
3,O=C(CCc1ccccc1)Nc1ncc([N+](=O)[O-])s1,9.35%
4,O=c1c(Cl)c(NCc2ccc(F)cc2Cl)cnn1C12CC3CC(CC(C3)C1)C2,0.56%
5,CC(NC(=O)COC(=O)c1ccc2c(c1)OCO2)c1ccccc1 (stereo not drawn),1%
6,O=c1[nH]c2c(c(=O)n1Cc1ccccc1)CCC2,-0.42%
7,O=C(Cc1ncc(C(F)(F)F)cc1Cl)Nc1cccc(Br)c1,0.3%
8,O=C(Nc1nc2ccc([N+](=O)[O-])cc2s1)c1ccncc1,4.01%
9,NS(=O)(=O)c1ccc(NC(=O)COC(=O)c2cc3ccccc3oc2=O)cc1,0.38%
10,COC(=O)c1ccc(CN2CCC(CO)(Cc3ccc(OC)cc3)CC2)cc1,4.67%
11,COCc1c(N)c(C)nc(Cl)c1C#N,-0.99%
12,CCN(Cc1ccccc1)S(=O)(=O)c1cc(C(=O)O)ccc1OC,-2.45%
13,CN1CCN(NC(=O)c2ccc(S(=O)(=O)N3CCCCCC3)cc2)CC1,1.34%
14,COC(=O)C1=NN(c2ccccc2)C2C(=O)N(c3ccccc3OC)C(=O)C12 (stereo not drawn),-0.87%
15,COC(=O)c1cc(NC(=O)CN2CCN(C(C)=O)CC2)cc(C(=O)OC)c1,2.13%
16,CC(=O)Nc1ccc(CN2CCN(Cc3ccc(F)c(F)c3)C(CCO)C2)cc1 (stereo not drawn),2.06%
17,O=C(C1=C[C@H](c2ccc(C(F)(F)F)cc2)C[C@H](OCc2ccc(CO)cc2)O1)N1CCN(Cc2ccccc2)CC1,-0.62%
18,Oc1ccc2ccc3cccc[n+]3c2c1,33.7% (active)
19,COc1ccc(C(=O)NC(=S)NNC(=O)CCc2ccccc2)cc1,12%
20,CSc1ncccc1C(=O)OCc1ccc(Br)cc1,-0.54%
21,COc1cc(C(=O)OC(C)C(=O)NCC2CCCCC2)cc(NC(=O)c2ccco2)c1OC (stereo not drawn),-0.78%
22,COc1ccc(S(=O)(=O)NC(C)C)cc1C(=O)NC1CCCCC1,-0.93%
23,CC(=O)c1sc(NC(=O)C2=NN(c3ccccc3)C(=O)CC2)nc1C,0.7%
24,CCc1ccc(NC(=O)C(C)OC(=O)/C=C/c2cccc([N+](=O)[O-])c2)cc1 (stereo not drawn),2.04%
25,CCOC(=O)/C(C#N)=C/c1ccc(N2CCCCC2)cc1,2.02%
26,O=C(NNC(=S)NCc1ccco1)C(c1ccccc1)c1ccccc1,-0.07%
27,CCn1c(Cc2ccccc2)nnc1SCC(=O)Nc1ccccc1,0.58%
28,Cc1cccc(OCC(=O)NC(=S)Nc2ccccc2N2CCOCC2)c1,-0.19%
